According to ChEMBL document CHEMBL4261524, “Succinct synthesis of saturated hydroxy fatty acids and in vitro evaluation of all hydroxylauric acids on FFA1, FFA4 and GPR84” (Medchemcomm, 2017):
Calls of active or inactive are those of the source. The calls are words filed in the database; no cut-off is given here.

What was measured:
[1] = molecular target: T1, Free fatty acid receptor 1 (Homo sapiens, UniProt O14842); experiment: Agonist activity at N-terminal FLAG-tagged/C-terminal eYFP-fused human FFA1 receptor expressed in Flp-In T-Rex 293 cells assessed as induction of Ca2+ mobilization after 45 mins by Fura2-AM dye-based fluorescence assay; assay type: functional, cell-based
[2] = molecular target: T2, Free fatty acid receptor 4 (Homo sapiens, UniProt Q5NUL3); experiment: Agonist activity at N-terminal FLAG-tagged/C-terminal eYFP-fused human FFA4 receptor expressed in HEK293T cells assessed as induction of beta-arrestin-2 recruitment after 5 mins by BRET assay; assay type: functional, cell-based
T2 sequence (Q5NUL3 whole entry): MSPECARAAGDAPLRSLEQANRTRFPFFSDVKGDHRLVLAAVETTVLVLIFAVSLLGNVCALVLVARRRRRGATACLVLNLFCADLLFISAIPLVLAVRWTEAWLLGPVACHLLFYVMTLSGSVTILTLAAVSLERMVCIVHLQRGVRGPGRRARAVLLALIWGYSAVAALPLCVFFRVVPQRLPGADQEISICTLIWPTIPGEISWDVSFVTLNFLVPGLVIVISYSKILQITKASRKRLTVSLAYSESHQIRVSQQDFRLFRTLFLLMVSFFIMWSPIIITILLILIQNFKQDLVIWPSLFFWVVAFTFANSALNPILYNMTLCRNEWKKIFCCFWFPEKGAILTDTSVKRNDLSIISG

[3] = molecular target: T3, G-protein coupled receptor 84 (Homo sapiens, UniProt Q9NQS5); experiment: Agonist activity at N-terminal FLAG-tagged/C-terminal eYFP-fused human GPR84 expressed in CHO cell membranes assessed as inhibition of forskolin-induced cAMP accumulation up to 100 uM preincubated for 20 mins followed by forskolin-induction and measured after 20 mins; assay type: functional, cell-based
[4] = molecular target: T3, G-protein coupled receptor 84; experiment: Agonist activity at N-terminal FLAG-tagged/C-terminal eYFP-fused human GPR84 expressed in CHO cell membranes assessed as inhibition of forskolin-induced cAMP accumulation preincubated for 20 mins followed by forskolin-induction and measured after 20 mins; assay type: functional, cell-based
[5] = molecular target: T3, G-protein coupled receptor 84; experiment: Agonist activity at N-terminal FLAG-tagged/C-terminal eYFP-fused human GPR84 expressed in CHO cell membranes assessed as induction of [35S]GTPgammaS binding after 1 hr by liquid scintillation counting method; assay type: functional
Procedure, shortened: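 Membranes were prepared from FLAG-GPR84-eYFP-expressing cells by homogenization in 10 mM Tris-HCl pH 7.4 with 0.1 mM EDTA, a 1000 × g spin to clear debris, then a 38 000 × g pellet. 10 μg membrane was incubated 1 h at 30 °C in HEPES/MgCl2/NaCl buffer, pH 7.5, with 0.05% fatty-acid-free BSA, 1 μM GDP and 0.1 nM [35S]GTPγS. Binding was read on GF/C filters by scintillation counting; means ± SEM, n ≥ 3.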

[6] = molecular target: T1, Free fatty acid receptor 1; experiment: Agonist activity at N-terminal FLAG-tagged/C-terminal eYFP-fused human FFA1 receptor expressed in HEK293T cells assessed as induction of beta-arrestin-2 recruitment after 15 mins by BRET assay; assay type: functional, cell-based
[7] = molecular target: T1, Free fatty acid receptor 1; experiment: Agonist activity at N-terminal FLAG-tagged/C-terminal eYFP-fused human FFA1 receptor expressed in HEK293T cells assessed as induction of beta-arrestin-2 recruitment at 100 uM after 15 mins by BRET assay relative to control; assay type: functional, cell-based

T1 sequence (O14842 whole entry, the tested form may be a part): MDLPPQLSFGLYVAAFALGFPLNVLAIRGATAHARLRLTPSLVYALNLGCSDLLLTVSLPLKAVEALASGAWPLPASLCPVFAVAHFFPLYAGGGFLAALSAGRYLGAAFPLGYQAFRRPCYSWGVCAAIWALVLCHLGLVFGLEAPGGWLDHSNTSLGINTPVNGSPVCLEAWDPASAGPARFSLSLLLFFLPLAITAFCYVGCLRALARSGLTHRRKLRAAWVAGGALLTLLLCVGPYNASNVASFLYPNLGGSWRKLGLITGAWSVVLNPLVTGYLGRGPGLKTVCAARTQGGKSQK
T3 sequence (Q9NQS5 whole entry, the tested form may be a part): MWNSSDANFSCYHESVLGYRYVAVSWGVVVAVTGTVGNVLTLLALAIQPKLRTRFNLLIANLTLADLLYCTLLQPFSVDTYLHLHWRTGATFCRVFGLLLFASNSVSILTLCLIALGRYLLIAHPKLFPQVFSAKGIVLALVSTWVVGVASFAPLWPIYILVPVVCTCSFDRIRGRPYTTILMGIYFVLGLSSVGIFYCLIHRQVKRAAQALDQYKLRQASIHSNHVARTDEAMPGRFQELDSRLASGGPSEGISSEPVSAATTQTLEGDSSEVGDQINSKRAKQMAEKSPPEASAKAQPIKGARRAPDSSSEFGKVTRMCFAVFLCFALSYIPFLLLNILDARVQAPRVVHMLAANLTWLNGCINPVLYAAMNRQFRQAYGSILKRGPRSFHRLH

## O=C(O)CCCCCCCCCCCCCCCO
[1]
  EC50: 20.9 µM
[2]
  EC50: 1.7 µM

## CCCCCCCCCCCC(=O)O [DODECANOATE]
[3]
  inhibition: inactive
[4]
  EC50: 8.71 µM
[1]
  EC50: 11.5 µM
[5]
  EC50: 10.5 µM
[2]
  EC50: 7.59 µM

## CC(O)CCCCCCCCCC(=O)O (centres undefined)
[6]
  EC50: > 100 µM
[5]
  EC50: > 100 µM
[2]
  EC50: > 100 µM

## CCCCCCC(O)CCCCC(=O)O (centres undefined)
[6]
  EC50: 18.6 µM
[5]
  EC50: > 100 µM
[2]
  EC50: > 100 µM

## O=C(O)CCCCCCCCCCCO
[6]
  EC50: > 100 µM
[5]
  EC50: 20.9 µM
[2]
  EC50: > 100 µM

## CCCCCCCC(O)CCCC(=O)O (centres undefined)
[6]
  EC50: > 100 µM
[5]
  EC50: > 100 µM
[2]
  EC50: > 100 µM

## CCCCCC(O)CCCCCC(=O)O (centres undefined)
[6]
  EC50: > 100 µM
[5]
  EC50: > 100 µM
[2]
  EC50: > 100 µM

## CCCCCCCCCC(O)CC(=O)O (centres undefined)
[7]
  Activity: < 25%
[6]
  EC50: > 100 µM
[5]
  EC50: 5.25 µM
[2]
  EC50: > 100 µM

## CCCCC(O)CCCCCCC(=O)O (centres undefined)
[6]
  EC50: > 100 µM
[5]
  EC50: > 100 µM
[2]
  EC50: > 100 µM

## CCCCCCCCC(O)CCC(=O)O (centres undefined)
[6]
  EC50: > 100 µM
[5]
  EC50: 38 µM
[2]
  EC50: > 100 µM

## CCC(O)CCCCCCCCC(=O)O (centres undefined)
[6]
  EC50: > 100 µM
[5]
  EC50: > 100 µM
[2]
  EC50: > 100 µM

## CCCC(O)CCCCCCCC(=O)O (centres undefined)
[6]
  EC50: > 100 µM
[5]
  EC50: > 100 µM
[2]
  EC50: > 100 µM

## CCCCCC[C@@H](O)C/C=C\CCCCCCCC(=O)O
[1]
  EC50: 11.5 µM
[2]
  EC50: 1.32 µM

## CCCCCCCCCCC(O)C(=O)O (centres undefined)
[6]
  EC50: 6.76 µM
[5]
  EC50: 12.9 µM
[2]
  EC50: > 100 µM

## CCCCCCC(O)CCCCCCCCCCC(=O)O (centres undefined)
[2]
  EC50: 1.74 µM
